The values that follow come from ChEMBL document CHEMBL4837191, “Prenylated Coumaric Acids from Artemisia scoparia Beneficially Modulate Adipogenesis” (J Nat Prod, 2021).

Common to all, as to format: functional, cell-based
Test [1] deals with 3T3-L1. The test is described as follows: Induction of adipogenic differentiation in mouse 3T3-L1 cells assessed as increase in FABP4 mRNA expression by RT-PCR analysis. Particulars: dose 2.5-25 µM. Put shortly: (§1)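 3T3-L1 preadipocytes induced 2 days post-confluence with half-strength MDI (IBMX, DEX, insulin in high-glucose DMEM + 10% FBS); compound (2.5, 10, 25 µM, DMSO 1,000× stocks) added at induction and at day-3 feeding (DMEM + 10% FBS, 0.43 µM insulin). RNA harvested 4 days post-MDI; reverse-transcription qPCR, normalized to Nono; compared with DMSO controls.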

Test [2] concerns 3T3-L1. Description: Induction of adipogenic differentiation in mouse 3T3-L1 cells assessed as increase in AdipoQ mRNA expression by RT-PCR analysis. The following applies: dose 2.5-25 µM. The procedure, abridged:
as §1

The test system of test [3] is 3T3-L1. Description: Induction of adipogenic differentiation in mouse 3T3-L1 cells at 2.5 to 25 uM measured after 4 days by Oil Red O staining. Particulars: dose 2.5-25 µM, time 4.0 day.
Test [4] relates to 3T3-L1. The test is described as follows: Induction of adipogenic differentiation in mouse 3T3-L1 cells assessed as increase in PPARgamma mRNA expression by RT-PCR analysis. The following applies: dose 2.5-25 µM. The procedure, abridged: as §1
Test [5] deals with 3T3-L1. Description: Inhibition of TNF-alpha induced lipolysis in mouse 3T3-L1 adipocytes assessed as reduction in glycerol release at 2.5 to 25 uM measured after 4 hrs by glycerol reagent based assay. Particulars: dose 2.5-25 µM. The procedure, abridged: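 Mature 3T3-L1 adipocytes (full MDI: 0.5 mM IBMX, 1 µM DEX, 1.72 µM insulin), refed day 6, then compound (2.5, 10, 25 µM) or DMSO for 3 days. Overnight 0.75 nM TNFα (or BSA/PBS vehicle), then 4 h in low-glucose DMEM + 2% BSA with TNFα. Medium glycerol by Free Glycerol Reagent, normalized to BCA lysate protein.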

Calls of active or inactive are those of the source. The calls are words filed in the database; no cut-off is given here.

Turning to `CC(=O)OC/C(C)=C\Cc1cc(/C=C\C(=O)O)cc(C/C=C(/C)CO)c1O`, the outcome in test [1], in test [2], in test [3] and in test [4] was Active. In addition, in test [5], the inhibition result was “Active”.
Consider `CC(C)=CCc1cc(/C=C/C(=O)O)cc(C/C=C(\C)CO)c1O`, for which the outcome in test [1], in test [2], in test [3] and in test [4] was Active. In addition, the inhibition result in test [5] was “inactive”.
Consider `CC(=O)OC/C(C)=C\Cc1cc(/C=C/C(=O)O)cc(C/C=C(/C)CO)c1O`, for which the outcome in test [1], in test [2], in test [3] and in test [4] was Active. Moreover, the inhibition result in test [5] was “Active”.
With `CC(C)=CCc1cc(/C=C/C(=O)O)cc(C/C=C(/C)CO)c1O`, the outcome in test [3] was Active. Further, in test [5], the inhibition entry is “inactive”.
